Fewer inactive variants are shown than the library holds.
B1: tRNA (parent)
chain: GUUCCGUUGGCGUAAUGGUAACGCGUCUCCCUCCUAAGGAGAAGACUGCGGGUUCGAGUCCCGUACGGAACG

Variants of: B1
Experiment: yeast fitness relative to wild type (ratio to wild type); higher = fitter; tRNA-Arg(CCU), competitive growth, 37 C, YPD
Outline: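 The tRNA-Arg(CCU) gene variants were made by chemical synthesis with a 3% per-site mutation rate at 69 sites and inserted at the native genomic locus of Saccharomyces cerevisiae. After pooling, the strains were competed in YPD at 37°C for 24 hours in six parallel replicates. Gene amplicons from the start population and each end population were read by 100-nucleotide paired-end sequencing, and Darwinian fitness relative to wild type was taken from genotype frequency changes. Genotypes needed ≥ 100 starting reads, and estimates < 0.5 were set to 0.5.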

Row | Variant | yeast fitness
1 | U19G A43U C61G | 0.559
2 | U19C C31G C62U | 0.702
3 | U19C C33U G41C | 0.583
4 | U19C A65U G68A | 0.534
5 | U19C U35C | 0.81
6 | U19G C31A U35A C55G G58C | 0.519
7 | U19C U32C C60A C61A | 0.731
8 | U19C G25C A37G | 0.6
9 | U19C C22G C24A | 0.72
10 | U19G G23A U35G | ≤ 0.5
11 | U19C G23A C24A C29U C30U G63A | ≤ 0.5
12 | U19C G50A C61U | ≤ 0.5
13 | U19C A57G G58C | 0.609
14 | U19C C29U A42C A57G | 0.541
15 | U19C G25C G51C C60U | ≤ 0.5
16 | U19G A20C U26C U28C | ≤ 0.5
17 | U19C C22G C24A G39C A45C U47C | 0.721
18 | U19C G38C G58C U64A | ≤ 0.5
19 | A20C A21U C27G U35G | 0.521
20 | U19G A21U C46U | 0.809
21 | U19C C27U C33G C34G G44A G50A G52A | ≤ 0.5
22 | U19C A40C | 1.1
23 | U19C A40G | 0.898
24 | U19C A40U | 0.98

Row | Variant | yeast fitness
25 | U19C C31A C66U | 0.555
26 | U19C G23A A37C | ≤ 0.5
27 | U19C G25C G58A | 0.625
28 | U19C C24G C34A | ≤ 0.5
29 | U19C A65C | 0.888
30 | U19G U28C A37G C66U A69U | 0.524
31 | U19C C30G A40C G51A C61A | 0.696
32 | U19G G56A G67U | ≤ 0.5
33 | U19C A45U C46U A57U | ≤ 0.5
34 | U19C C34G G68A | ≤ 0.5
35 | U19G A43U A70C | 0.716
36 | A20C A21G A45U | 0.91
37 | U19C G51A | 0.681
38 | A20C A21G A70C | 0.803
39 | U19G U47C | 0.972
40 | A20C A21G G56C C66U | ≤ 0.5
41 | U19G C66A | 0.53
42 | U19G C66U | 0.831
43 | U19G C22U C31U A40U A65C G68A | ≤ 0.5
44 | U19G G38C A70U | 0.501
45 | A20C A36G C55U | 0.556
46 | U19C C60A G68C | ≤ 0.5
47 | U19G A42U C46U | 0.569
48 | U19C C24G A36G A37U U47A | ≤ 0.5

Row | Variant | yeast fitness
49 | A20C A21C C62G | ≤ 0.5
50 | U19C G41A | 0.899
51 | U19C C24G G39C | ≤ 0.5
52 | U19G A20U C30U G48A | 0.577
53 | U19G A20U G67A | 0.743
54 | A20C A36U A45C C49G | ≤ 0.5
55 | U19C C33A | 0.636
56 | U19C G23C C29G A43U G50A A65C | ≤ 0.5
57 | U19G G50A G51C C55G C61U | ≤ 0.5
58 | U19G C27G C34A A42U | ≤ 0.5
59 | U19G C22U A70G | 0.624
60 | U19G C22G A36C A57G C60A C66G | ≤ 0.5
61 | U19C U32C A40C G41A | 0.674
62 | U19G C27U A37G U47C | ≤ 0.5
63 | U19C C29A U32G G58A A69G | ≤ 0.5
64 | U19C G56C A57G G68U | ≤ 0.5
65 | U19C G25A A45G C62U | 0.702
66 | U19G A43C U53C C55G C66U | ≤ 0.5
67 | U19C C22U C55U C61G | ≤ 0.5
68 | U19C A40C A65U | 0.605
69 | U19G G25A G67A | 0.934
70 | U19G A37G A57G A70U | ≤ 0.5
71 | U19C C31U G58A | 0.715
72 | U19G A43C C49U U53C C55G | ≤ 0.5

Row | Variant | yeast fitness
73 | U19G C30U C62G | 0.603
74 | U19C U32G | 0.655
75 | U19C C24U U32C A37C A45G A57C | 0.638
76 | U19C C29A A43C | ≤ 0.5
77 | U19C C29U C61U G68C | ≤ 0.5
78 | U19G C33U C34U | ≤ 0.5
79 | U19G A21U C33A C49A | ≤ 0.5
80 | U19C C30U G56A A69C | ≤ 0.5
81 | U19G U53A | 0.506
82 | U19G C22U C30U C31U A40U G67A | ≤ 0.5
83 | U19C C24U C55U A57C | ≤ 0.5
84 | U19C A57U | 0.658
85 | U19G C49U C60A | ≤ 0.5
86 | U19C A37G A65U | 0.58
87 | U19C G48C A69C | 1.03
88 | A20C A21G C46U C60G | ≤ 0.5
89 | A20C A21U C27G U35G C46A A70C | ≤ 0.5
90 | U19C C46A | 0.978
91 | U19C C46U | 1.06
92 | U19C C46G | 0.943
93 | U19G C49G | 0.69
94 | U19G A21C C55G U59A | ≤ 0.5
95 | U19C A45C | 0.861
96 | U19C A45G | 1

Row | Variant | yeast fitness
97 | U19C C66U A69C | 0.685
98 | U19C A43C | 0.907
99 | U19C A43G | 1.07
100 | U19C A43U | 1.03
101 | U19C C24G U35C A37U U47A | ≤ 0.5
102 | A20C A21U C33G A57C | ≤ 0.5
103 | U19G A20U U53G | ≤ 0.5
104 | U19C C55G | 0.676
105 | U19C C55U | 0.807
106 | U19C C46G A69U | 0.803
107 | U19G A36C | 0.529
108 | U19C G52A | 0.78
109 | U19C G52C | 0.562
110 | U19C C55U U59C C61G | ≤ 0.5
111 | U19G G58C | 1.03
112 | U19C C27A G50C | 0.577
113 | U19C A70G | 0.982
114 | U19G C29A | 0.56
115 | U19G G25A G39A | 0.597
116 | U19G C29U A40C | 0.52
117 | A20C A21U C27G A42U A70G | ≤ 0.5
118 | U19C C24U U53A C62A C66U | ≤ 0.5
119 | U19C C29G C33G G41C C66U | ≤ 0.5
120 | U19C A43G A69U | 1.05

Row | Variant | yeast fitness
121 | U19G C49U C62A A69G | ≤ 0.5
122 | U19C A45C C55U | 0.518
123 | A20C A37C U53C G63C | ≤ 0.5
124 | U19C A57C C61A | ≤ 0.5
125 | U19C C29G A57G U59A G68U A70G | 0.55
126 | U19C A65G G68U | 0.583
127 | U19G C30A A45U G58C A69U | ≤ 0.5
128 | U19C A42U G68C | ≤ 0.5
129 | U19C C24U G51A | 0.66
130 | U19C C27U C29G C34A A42C A65G | 0.541
131 | A20C A36G U47C | 0.658
132 | U19G C30A A45U G56A G58C A69U | ≤ 0.5
133 | U19G A57G A70U | 0.731
134 | U19G A40G C49A | ≤ 0.5
135 | U19C C27U C29G C34A A42C A69C | ≤ 0.5
136 | U19G U32G U53G | ≤ 0.5
137 | U19G G51C | 0.537
138 | U19C A69U | 0.925
139 | U19C A57G A70U | 0.601
140 | U19C C34U G52A U59A | 0.669
141 | U19C G50A A65C | 0.566
142 | U19C C31G C66G | ≤ 0.5
143 | U19C C27G C31G G39C A57C | ≤ 0.5
144 | U19G G44A G48A G50C | ≤ 0.5

Row | Variant | yeast fitness
145 | A20C A21G G58C | 0.698
146 | A20C A37C G63A | ≤ 0.5
147 | U19C G25A G48C C62A | ≤ 0.5
148 | U19G U32C | 1.04
149 | U19G U32A | 0.735
150 | U19C G39A | 0.952
151 | U19G C29U A40C C60G C62A A65G | 0.525
152 | A20C A21U C27G A42U | ≤ 0.5
153 | U19C U53C U54A | ≤ 0.5
154 | U19C C22A U32A A37U A45U | ≤ 0.5
155 | U19C C22A U32A A37U A45C | 0.505
156 | U19G C22U C31U A40U | 0.586
157 | U19G U59A A69U | ≤ 0.5
158 | U19C C31A A37G G50U C62G | ≤ 0.5
159 | U19C C27G C29A C33A A43C | ≤ 0.5
160 | U19C C22U | 0.895
161 | U19C G23A A37C A65G | ≤ 0.5
162 | U19G U64A A65G G67U | 0.606
163 | U19C A43U A69U | 1.09
164 | U19G C30A C49U | 0.602
165 | U19G G58A C66U | 0.857
166 | U19G U35C A40U | ≤ 0.5
167 | U19C G25C C29A G52A | ≤ 0.5
